{"source": "ChEMBL document CHEMBL2331224", "about": "(J Med Chem, 2013)", "key": {"Mus musculus [1]": {"test_system": "Mus musculus", "assay": "Toxicity against KKAy mouse assessed as plasma triglyceride level at 10 mg/kg/day, po for 14 days (reference value: 122.4 +/- 11.0 mg/dL)", "assay_type": "organism-based", "set-up": "route oral", "conditions": "in vivo, 336 h"}, "Mus musculus [2]": {"test_system": "Mus musculus", "assay": "Toxicity in ICR mouse assessed as change in renal function parameters at 30 mg/kg/day, po for 7 days", "assay_type": "organism-based", "set-up": "route oral", "conditions": "in vivo, 168 h", "summary_of_the_method": "(§1)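 Male ICR mice, 6−7 weeks old, four per cage, grouped by body weight. Oral 30 mg/kg or vehicle (1% ethanol/0.5% CMC in water, 10 mL/kg) once daily for 7 days, body weight recorded daily. After overnight fasting, mice were weighed under ether, and liver was removed and weighed. Serum was analysed on a dry-chemistry analyser for TG, TCHO, ALP, CRE, BUN and other markers. n = 7−23, ANOVA.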"}, "Mus musculus [3]": {"test_system": "Mus musculus", "assay": "Toxicity in ICR mouse assessed as increase in blood total cholesterol level at 30 mg/kg/day, po for 7 days", "assay_type": "organism-based", "set-up": "route oral", "conditions": "in vivo, 168 h", "summary_of_the_method": "as §1"}, "Mus musculus [4]": {"test_system": "Mus musculus", "assay": "Toxicity in ICR mouse assessed as increase in blood triglyceride level at 30 mg/kg/day, po for 7 days", "assay_type": "organism-based", "set-up": "route oral", "conditions": "in vivo, 168 h", "summary_of_the_method": "as §1"}, "[5]": {"target": "Retinoic acid receptor RXR-alpha/oxysterols receptor LXR-alpha (Homo sapiens) (UniProt P19793+Q13133)", "assay": "Transactivation of LXRalpha/RXRalpha (unknown origin) by luciferase reporter gene assay relative to carba-T0901317", "assay_type": "protein-complex assay", "summary_of_the_method": "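Heterodimer reporter in COS-1 cells co-transfected with RXRα (0.5 μg), partner receptor (LXRα for line 2, PPARγ for line 3; 0.5 μg), partner response element-luciferase (4.0 μg), and SEAP. Compound (DMSO below 1%) with ~2.0 × 10⁴ cells/well, 18 h, 37 °C; luciferase normalized to SEAP; triplicate, three runs.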"}, "[6]": {"target": "T1, Retinoic acid receptor gamma (Homo sapiens) (UniProt P13631)", "T1 sequence (whole entry)": "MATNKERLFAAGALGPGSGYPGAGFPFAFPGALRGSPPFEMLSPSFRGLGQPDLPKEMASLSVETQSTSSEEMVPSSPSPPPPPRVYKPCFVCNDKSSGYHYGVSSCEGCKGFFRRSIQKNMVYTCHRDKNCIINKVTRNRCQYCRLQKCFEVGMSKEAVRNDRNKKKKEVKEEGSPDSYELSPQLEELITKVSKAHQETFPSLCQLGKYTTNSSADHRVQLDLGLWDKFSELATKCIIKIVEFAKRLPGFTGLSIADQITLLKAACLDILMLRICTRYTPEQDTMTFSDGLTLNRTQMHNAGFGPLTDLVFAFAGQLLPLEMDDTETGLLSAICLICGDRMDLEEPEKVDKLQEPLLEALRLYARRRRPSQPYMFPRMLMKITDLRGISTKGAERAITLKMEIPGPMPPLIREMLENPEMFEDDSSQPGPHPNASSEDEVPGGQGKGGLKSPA", "assay": "Transactivation of RARgamma (unknown origin) by luciferase reporter gene assay relative to All-trans retinoic acid"}, "[7]": {"target": "T2, Retinoic acid receptor beta (Homo sapiens) (UniProt P10826)", "T2 sequence (whole entry)": "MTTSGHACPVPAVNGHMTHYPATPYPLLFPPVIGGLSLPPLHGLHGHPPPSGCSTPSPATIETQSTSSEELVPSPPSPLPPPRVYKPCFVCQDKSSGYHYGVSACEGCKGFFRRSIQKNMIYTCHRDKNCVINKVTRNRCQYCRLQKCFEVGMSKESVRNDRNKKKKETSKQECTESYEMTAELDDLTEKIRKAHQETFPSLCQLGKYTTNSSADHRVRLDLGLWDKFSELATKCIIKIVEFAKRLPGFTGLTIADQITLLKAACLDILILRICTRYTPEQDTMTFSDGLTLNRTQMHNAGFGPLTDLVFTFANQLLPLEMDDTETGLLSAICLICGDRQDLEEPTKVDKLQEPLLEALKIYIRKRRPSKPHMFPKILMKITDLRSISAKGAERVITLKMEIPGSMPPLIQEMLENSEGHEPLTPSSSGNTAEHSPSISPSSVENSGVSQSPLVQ", "assay": "Transactivation of RARbeta (unknown origin) by luciferase reporter gene assay relative to Am80"}, "[8]": {"target": "T3, Retinoic acid receptor alpha (Homo sapiens) (UniProt P10276)", "T3 sequence (whole entry)": "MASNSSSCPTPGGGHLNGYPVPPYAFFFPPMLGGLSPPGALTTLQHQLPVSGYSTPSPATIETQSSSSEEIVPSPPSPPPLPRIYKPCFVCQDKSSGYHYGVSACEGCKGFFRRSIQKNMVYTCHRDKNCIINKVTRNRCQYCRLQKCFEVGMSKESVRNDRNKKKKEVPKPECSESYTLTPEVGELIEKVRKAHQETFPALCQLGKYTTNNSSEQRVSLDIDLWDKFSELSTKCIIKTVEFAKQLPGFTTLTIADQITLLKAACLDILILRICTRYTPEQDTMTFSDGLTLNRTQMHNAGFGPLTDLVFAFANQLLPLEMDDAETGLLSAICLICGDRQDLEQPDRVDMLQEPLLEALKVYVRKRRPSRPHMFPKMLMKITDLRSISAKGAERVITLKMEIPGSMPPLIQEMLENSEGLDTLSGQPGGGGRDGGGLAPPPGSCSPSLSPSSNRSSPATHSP", "assay": "Transactivation of RARalpha (unknown origin) by luciferase reporter gene assay relative to Am80"}, "[9]": {"target": "T4, Retinoic acid receptor RXR-alpha (Homo sapiens) (UniProt P19793)", "T4 sequence (whole entry)": "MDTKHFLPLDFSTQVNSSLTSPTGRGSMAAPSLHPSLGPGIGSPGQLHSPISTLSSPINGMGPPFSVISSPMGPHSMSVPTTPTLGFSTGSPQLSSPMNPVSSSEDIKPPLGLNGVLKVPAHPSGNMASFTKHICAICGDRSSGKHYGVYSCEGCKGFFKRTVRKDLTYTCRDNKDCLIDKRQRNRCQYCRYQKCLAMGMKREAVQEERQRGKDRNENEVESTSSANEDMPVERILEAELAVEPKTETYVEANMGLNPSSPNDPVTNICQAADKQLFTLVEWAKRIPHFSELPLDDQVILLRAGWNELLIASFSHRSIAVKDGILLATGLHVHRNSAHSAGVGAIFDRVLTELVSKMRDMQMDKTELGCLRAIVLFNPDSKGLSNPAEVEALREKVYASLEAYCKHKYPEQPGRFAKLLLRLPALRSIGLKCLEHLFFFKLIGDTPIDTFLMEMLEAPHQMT", "assay": "Partial agonist activity at RXRalpha (unknown origin) expressed in COS1 cells after 18 hrs by luciferase reporter gene assay relative to bexarotene", "assay_type": "cell-based", "conditions": "COS-1", "summary_of_the_method": "(§2)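 COS-1 cells in DMEM with 10% FBS at 37 °C, 5% CO2, transfected with RXRα, an RXR-response-element luciferase reporter and a SEAP background vector. Cells were seeded at about 2.0 × 10⁴ per well with compound (DMSO below 1%) for 18 h. Luciferase was normalized to SEAP and expressed relative to 1 μM reference RXR full agonist as 100%. EC50 came from full dose-response curves. Triplicates, at least three experiments.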"}, "[10]": {"target": "T4, Retinoic acid receptor RXR-alpha (Homo sapiens)", "assay": "Transactivation of RXRalpha (unknown origin) expressed in COS1 cells at 0.1 uM after 18 hrs by luciferase reporter gene assay relative to bexarotene", "assay_type": "cell-based", "conditions": "COS-1", "summary_of_the_method": "as §2"}, "[11]": {"target": "T4, Retinoic acid receptor RXR-alpha (Homo sapiens)", "assay": "Transactivation of RXRalpha (unknown origin) expressed in COS1 cells at 1 uM after 18 hrs by luciferase reporter gene assay relative to bexarotene", "assay_type": "cell-based", "conditions": "COS-1", "summary_of_the_method": "as §2"}}, "note": "Active and inactive are the calls of the source. The rule behind the calls is not given here.", "data": [{"smiles": "Cc1cc2c(cc1-n1c(C(F)(F)F)nc3cc(C(=O)O)ccc31)C(C)(C)CCC2(C)C", "values": [{"measurement": "Activity", "setting": "Mus musculus [1]", "result": 185, "unit": "mg/dL"}, {"measurement": "Activity", "setting": "Mus musculus [2]", "result": "Non-toxic"}, {"measurement": "Activity", "setting": "Mus musculus [3]", "result": "Non-toxic"}, {"measurement": "Activity", "setting": "Mus musculus [4]", "result": "Non-toxic"}, {"measurement": "Activity", "setting": "[5]", "result": "Active"}, {"measurement": "Activity", "setting": "[6]", "result": "Active"}, {"measurement": "Activity", "setting": "[7]", "result": "Active"}, {"measurement": "Activity", "setting": "[8]", "result": "Active"}, {"measurement": "Emax", "setting": "[9]", "result": 67, "unit": "%"}, {"measurement": "Efficacy", "setting": "[10]", "result": 21, "unit": "%"}, {"measurement": "Efficacy", "setting": "[11]", "result": 65, "unit": "%"}]}]}
